Results taken from ChEMBL document CHEMBL1141789, “Minutosides A and B, antifungal sulfated steroid xylosides from the patagonian starfish Anasterias minuta” (2005).
Calls of active or inactive are those of the source. The rule behind the calls is not given here.

What was measured:
[1] = tested on: Cladosporium cucumerinum; experiment: Antifungal activity against Cladosporium cucumerinum at 10 to 60 ug/spot after 2 to 3 days; format: functional
Summary of the method: (§1)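 TLC bioautography: geometric dilutions made from freshly prepared stocks (1-10 mg mL^-1) in a suitable solvent, 10 µL spotted per TLC plate. Plates then sprayed with C. cucumerinum (DSM 62122) or A. flavus (BAFC 589) suspended in nutritive medium, incubated 2-3 days in a moist glass box. Read-out: diameter (mm) of clear inhibition zones against dark gray background; benomyl reference.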

[2] = tested on: Cladosporium cucumerinum; experiment: Antifungal activity against Cladosporium cucumerinum at 10 ug/spot after 2 to 3 days; format: functional, organism-based; summary of the method: as §1
[3] = tested on: Cladosporium cucumerinum; experiment: Antifungal activity against Cladosporium cucumerinum at 20 to 60 ug/spot after 2 to 3 days; format: functional; summary of the method: as §1
[4] = tested on: Aspergillus flavus; experiment: Antifungal activity against Aspergillus flavus at 20 to 60 ug/spot after 2 to 3 days; format: functional; summary of the method: as §1
[5] = tested on: Aspergillus flavus; experiment: Antifungal activity against Aspergillus flavus at 5 to 10 ug/spot after 2 to 3 days; format: functional; summary of the method: as §1
[6] = tested on: Cladosporium cucumerinum; experiment: Antifungal activity against Cladosporium cucumerinum at 5 ug/spot after 2 to 3 days; format: functional
Summary of the method: (§2)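 TLC bioautography. Geometric dilutions were made from freshly prepared stock solutions (1-10 mg mL^-1) in a suitable solvent and spotted onto TLC plates. The read-out was the diameter (mm) of clear inhibition zones against a dark grey background.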

[7] = tested on: Aspergillus flavus; experiment: Antifungal activity against Aspergillus flavus at 5 ug/spot after 2 to 3 days; format: functional; summary of the method: as §2

| Structure (SMILES) | Activity [1] | Activity [2] | Activity [3] | Activity [4] | Activity [5] | inhibition zone (IZ) [1] | inhibition zone (IZ) [4] | inhibition zone (IZ) [5] | further results |
| --- | --- | --- | --- | --- | --- | --- | --- | --- | --- |
| CC(C)[C@H](/C=C/[C@@H](C)[C@H]1C[C@@H](O)[C@@H]2[C@]1(C)CC[C@@H]1[C@@]3(C)CC[C@H](O)C[C@@H]3[C@@H](O)C[C@]12O)O[C@@H]1OC[C@@H](O)[C@H](O)[C@H]1O | inactive | inactive | inactive | inactive | inactive |  |  |  |  |
| CC(C)[C@H](CC[C@@H](C)[C@H]1C[C@@H](O)[C@@H]2[C@]1(C)CC[C@@H]1[C@@]3(C)CC[C@H](O)C[C@@H]3[C@@H](O)C[C@]12O)O[C@@H]1OC[C@@H](O)[C@H](O)[C@H]1O | inactive | inactive | inactive | inactive | inactive |  |  |  |  |
| CCCCNC(=O)n1c(NC(=O)OC)nc2ccccc21 [BENOMYL] |  |  |  |  |  |  |  |  | inhibition zone (IZ) [6]: 15 mm; inhibition zone (IZ) [7]: 14 mm |
| CC(C)[C@H](/C=C/[C@@H](C)[C@H]1C[C@@H](O)[C@@H]2[C@]1(C)CC[C@@H]1[C@@]3(C)CC[C@H](OS(=O)(=O)[O-])C[C@@H]3[C@@H](O)C[C@]12O)O[C@@H]1OC[C@@H](O)[C@H](O)[C@H]1O.[Na+] [MINUTOSIDE A] |  |  |  |  |  | 7 mm | 5 mm | 5 mm |  |
| C[C@H](/C=C/[C@@H](C)[C@H]1C[C@@H](O)[C@@H]2[C@]1(C)CC[C@@H]1[C@@]3(C)CC[C@H](O[C@@H]4OC[C@@H](O)[C@H](O)[C@H]4O)C[C@@H]3[C@@H](O)C[C@]12O)[C@H](C)C(=O)NCCS(=O)(=O)[O-].[Na+] [MINUTOSIDE B] |  | inactive |  |  | inactive |  | 5 mm |  | inhibition zone (IZ) [3]: 3 mm |
| CC(C)[C@H](CC[C@@H](C)[C@H]1C[C@@H](O)[C@@H]2[C@]1(C)CC[C@@H]1[C@@]3(C)CC[C@H](OS(=O)(=O)O)C[C@@H]3[C@@H](O)C[C@]12O)O[C@@H]1OC[C@@H](O)[C@H](O)[C@H]1O [PYCNOPODIOSIDE B] |  |  |  |  |  | 7 mm | 5 mm | 5 mm |  |
